Test results from ChEMBL document CHEMBL1255437, “Involvement of the beta subunit of RNA polymerase in resistance to streptolydigin and streptovaricin in the producer organisms Streptomyces lydicus and Streptomyces spectabilis” (2010).
≈ marks a conversion by molar mass, not a printed value.

Assays:
[1] = tested on: Streptomyces spectabilis; assay: Antimicrobial activity against Streptomyces spectabilis NRRL 2494 after 5 to 7 days
[2] = tested on: Streptomyces albus; assay: Antimicrobial activity against transconjugant Streptomyces albus carrying pEM4T-Sbeta206 with RNA polymerase beta subunit A471S mutant after 5 to 7 days; type: functional
Summary of the method: (§1)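 MIC by agar dilution. Spore suspensions were replica plated with a plate replicator onto Bennet's agar containing a range of streptolydigin or streptovaricin concentrations, then incubated 5 to 7 days at 30°C. Recombinant S. albus strains carried pEM4T-derived plasmids introduced by conjugation from E. coli ET12567(pUB307); producer strains and host S. albus J1074 were tested the same way.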

[3] = tested on: Streptomyces albus; assay: Antimicrobial activity against transconjugant Streptomyces albus carrying pEM4T-Sbeta204 with RNA polymerase beta subunit L463I mutant after 5 to 7 days; type: functional
Summary of the method: as §1

[4] = tested on: Streptomyces albus; assay: Antimicrobial activity against transconjugant Streptomyces albus carrying pEM4T-Sbeta102 with RNA polymerase beta subunit S475A mutant after 5 to 7 days; type: functional
Summary of the method: as §1

[5] = tested on: Streptomyces albus; assay: Antimicrobial activity against transconjugant Streptomyces albus carrying pEM4T-Sbeta100 with RNA polymerase beta subunit I467L mutant after 5 to 7 days; type: functional
Summary of the method: as §1

[6] = tested on: Streptomyces albus; assay: Antimicrobial activity against transconjugant Streptomyces albus carrying pEM4T-Sbeta101 with RNA polymerase beta subunit N474S mutant after 5 to 7 days; type: functional
Summary of the method: as §1

[7] = tested on: Streptomyces albus; assay: Antimicrobial activity against transconjugant Streptomyces albus carrying pEM4T-Sbeta after 5 to 7 days; type: functional
Summary of the method: as §1

[8] = tested on: Streptomyces albus; assay: Antimicrobial activity against transconjugant Streptomyces albus carrying pEM4T-Sbeta105 with RNA polymerase beta subunit N474S/S475A mutant after 5 to 7 days; type: functional
Summary of the method: as §1

[9] = tested on: Streptomyces albus; assay: Antimicrobial activity against transconjugant Streptomyces albus carrying pEM4T-Sbeta205 with RNA polymerase beta subunit S470N mutant after 5 to 7 days; type: functional
Summary of the method: as §1

[10] = tested on: Streptomyces albus; assay: Antimicrobial activity against transconjugant Streptomyces albus carrying pEM4T-Sbeta' after 5 to 7 days; type: functional
Summary of the method: as §1

[11] = tested on: Streptomyces albus; assay: Antimicrobial activity against transconjugant Streptomyces albus carrying pEM4T-CASbeta after 5 to 7 days; type: functional
Summary of the method: as §1

[12] = tested on: Streptomyces albus; assay: Antimicrobial activity against transconjugant Streptomyces albus carrying pEM4T-Sbeta103 with RNA polymerase beta subunit T638K mutant after 5 to 7 days; type: functional
Summary of the method: as §1

[13] = tested on: Streptomyces albus; assay: Antimicrobial activity against transconjugant Streptomyces albus carrying pEM4T-Sbeta104 with RNA polymerase beta subunit A639S mutant after 5 to 7 days; type: functional
Summary of the method: as §1

[14] = tested on: Streptomyces albus; assay: Antimicrobial activity against transconjugant Streptomyces albus carrying pEM4T-Abeta207 with RNA polymerase beta subunit S470N/A471S mutant after 5 to 7 days; type: functional
Summary of the method: as §1

[15] = tested on: Streptomyces albus; assay: Antimicrobial activity against transconjugant Streptomyces albus carrying pEM4T-Abeta201 with RNA polymerase beta subunit F484L mutant after 5 to 7 days; type: functional
Summary of the method: as §1

[16] = tested on: Streptomyces albus; assay: Antimicrobial activity against transconjugant Streptomyces albus carrying pEM4T-Abeta202 with RNA polymerase beta subunit E485D mutant after 5 to 7 days; type: functional
Summary of the method: as §1

[17] = tested on: Streptomyces albus; assay: Antimicrobial activity against transconjugant Streptomyces albus carrying pEM4T-Lbeta105 with RNA polymerase beta subunit S624A mutant after 5 to 7 days; type: functional
Summary of the method: as §1

[18] = tested on: Streptomyces albus; assay: Antimicrobial activity against transconjugant Streptomyces albus carrying pEM4T-Lbeta after 5 to 7 days; type: functional
Summary of the method: as §1

[19] = tested on: Streptomyces albus; assay: Antimicrobial activity against transconjugant Streptomyces albus carrying pEM4T after 5 to 7 days; type: functional
Summary of the method: as §1

[20] = tested on: Streptomyces albus; assay: Antimicrobial activity against transconjugant Streptomyces albus carrying pEM4T-Lbeta104 with RNA polymerase beta subunit F593Y mutant after 5 to 7 days; type: functional
Summary of the method: as §1

[21] = tested on: Streptomyces albus; assay: Antimicrobial activity against transconjugant Streptomyces albus carrying pEM4T-Lbeta101 with RNA polymerase beta subunit L485F mutant after 5 to 7 days; type: functional
Summary of the method: as §1

[22] = tested on: Streptomyces albus; assay: Antimicrobial activity against transconjugant Streptomyces albus J1074 after 5 to 7 days; type: functional
Summary of the method: as §1

[23] = tested on: Streptomyces albus; assay: Antimicrobial activity against transconjugant Streptomyces albus carrying pEM4T-Abeta after 5 to 7 days; type: functional
Summary of the method: as §1

[24] = tested on: Streptomyces albus; assay: Antimicrobial activity against transconjugant Streptomyces albus carrying pEM4T-CALbeta after 5 to 7 days; type: functional
Summary of the method: as §1

[25] = tested on: Streptomyces albus; assay: Antimicrobial activity against transconjugant Streptomyces albus carrying pEM4T-Lbeta' after 5 to 7 days; type: functional
Summary of the method: as §1

[26] = tested on: Streptomyces lydicus; assay: Antimicrobial activity against Streptomyces lydicus NRRL 2433 after 5 to 7 days; type: functional
Summary of the method: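 Spore suspensions replica-plated with a plate replicator onto Bennet's agar plates containing a range of streptolydigin and streptovaricin concentrations. Plates incubated 5 to 7 days at 30°C. MIC scored as growth inhibition on the solid medium. Strain NRRL2433 is the streptolydigin producer.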

[27] = tested on: Streptomyces albus; assay: Antimicrobial activity against transconjugant Streptomyces albus carrying pEM4T-Lbeta103 with RNA polymerase beta subunit L555V mutant after 5 to 7 days; type: functional
Summary of the method: as §1

[28] = tested on: Streptomyces albus; assay: Antimicrobial activity against transconjugant Streptomyces albus carrying pEM4T-Lbeta106 with RNA polymerase beta subunit A636S mutant after 5 to 7 days; type: functional
Summary of the method: as §1

[29] = tested on: Streptomyces albus; assay: Antimicrobial activity against transconjugant Streptomyces albus carrying pEM4T-Abeta203 with RNA polymerase beta subunit F484L/E485D mutant after 5 to 7 days; type: functional
Summary of the method: as §1

[30] = tested on: Streptomyces albus; assay: Antimicrobial activity against transconjugant Streptomyces albus carrying pEM4T-Lbeta108 with RNA polymerase beta subunit F593Y/M594L mutant after 5 to 7 days; type: functional
Summary of the method: as §1

[31] = tested on: Streptomyces albus; assay: Antimicrobial activity against transconjugant Streptomyces albus carrying pEM4T-Lbeta107 with RNA polymerase beta subunit L485F/D486E mutant after 5 to 7 days; type: functional
Summary of the method: as §1

[32] = tested on: Streptomyces albus; assay: Antimicrobial activity against transconjugant Streptomyces albus carrying pEM4T-Lbeta102 with RNA polymerase beta subunit D486E mutant after 5 to 7 days; type: functional
Summary of the method: as §1

[33] = tested on: Streptomyces albus; assay: Antimicrobial activity against transconjugant Streptomyces albus carrying pEM4T-Lbeta100 with RNA polymerase beta subunit T458N mutant after 5 to 7 days; type: functional
Summary of the method: as §1

Compound | MIC [1] [µg/mL] | MIC [2] [µg/mL] | MIC [3] [µg/mL] | MIC [4] [µg/mL] | MIC [5] [µg/mL] | MIC [6] [µg/mL] | MIC [7] [µg/mL] | MIC [8] [µg/mL] | MIC [9] [µg/mL] | MIC [10] [µg/mL] | MIC [11] [µg/mL] | MIC [12] [µg/mL] | MIC [13] [µg/mL] | MIC [14] [µg/mL] | further results
CO[C@H]1/C=C/O[C@@]2(C)Oc3c(C)c(O)c4c(O)c(c(/C=N/N5CCN(C)CC5)c(O)c4c3C2=O)NC(=O)/C(C)=C\C=C\[C@H](C)[C@H](O)[C@@H](C)[C@@H](O)[C@@H](C)[C@H](OC(C)=O)[C@@H]1C [RIFAMPIN] | > 40 | 5 (≈ 6.08 µM) | 5 (≈ 6.08 µM) | 40 (≈ 48.6 µM) | 40 (≈ 48.6 µM) | 5 (≈ 6.08 µM) | 40 (≈ 48.6 µM) | 5 (≈ 6.08 µM) | 5 (≈ 6.08 µM) | 5 (≈ 6.08 µM) | 40 (≈ 48.6 µM) | 20 (≈ 24.3 µM) | 40 (≈ 48.6 µM) | 40 (≈ 48.6 µM) | 
CNC(=O)[C@@H](C)[C@H]1C(=O)/C(=C(O)/C=C/C(C)=C/[C@@H](C)[C@H]2O[C@@]3(C)O[C@H](C=C[C@@]34CO4)[C@@H]2C)C(=O)N1[C@@H]1CC[C@H](O)[C@H](C)O1 [STREPTOLYDIGIN] |  |  |  |  |  |  |  |  |  |  |  |  |  |  | MIC [15]: 6 µg/mL (≈ 9.99 µM); MIC [16]: 1 µg/mL (≈ 1.66 µM); MIC [17]: 20 µg/mL (≈ 33.3 µM); MIC [18]: 20 µg/mL (≈ 33.3 µM); MIC [19]: 1 µg/mL (≈ 1.66 µM); MIC [20]: 10 µg/mL (≈ 16.6 µM); MIC [21]: 1 µg/mL (≈ 1.66 µM); MIC [22]: 1 µg/mL (≈ 1.66 µM); MIC [23]: 1 µg/mL (≈ 1.66 µM); MIC [24]: 20 µg/mL (≈ 33.3 µM); MIC [25]: 1 µg/mL (≈ 1.66 µM); MIC [26]: > 200 µg/mL; MIC [27]: 1 µg/mL (≈ 1.66 µM); MIC [28]: 10 µg/mL (≈ 16.6 µM); MIC [29]: 9 µg/mL (≈ 15 µM); MIC [30]: 1 µg/mL (≈ 1.66 µM); MIC [31]: 1 µg/mL (≈ 1.66 µM); MIC [32]: 10 µg/mL (≈ 16.6 µM); MIC [33]: 20 µg/mL (≈ 33.3 µM)
COC(=O)[C@@H]1[C@H](O)[C@H](C)[C@H](O)[C@H](C)/C=C\C=C(/C)C(=O)Nc2c(C)c(OC(C)=O)c3c(c2O)C(=O)C(C)=C2OCOC(=C23)/C(C)=C/[C@@](C)(O)[C@H](O)[C@@H](C)[C@H]1O [STREPTOVARICIN] | > 200 | 80 (≈ 104 µM) | 70 (≈ 90.9 µM) | 200 (≈ 260 µM) | 200 (≈ 260 µM) | 200 (≈ 260 µM) | 200 (≈ 260 µM) | 70 (≈ 90.9 µM) | 80 (≈ 104 µM) | 70 (≈ 90.9 µM) | 200 (≈ 260 µM) | 200 (≈ 260 µM) | 200 (≈ 260 µM) | 200 (≈ 260 µM) | 
